Active and inactive are the calls of the source.
Legend:
LTC-14 [1] = assay: Inhibition of rat LTC-14 cells activation assessed decrease in TGF-beta1 induced Acta2 mRNA expression at 0.5 uM incubated for 24 hrs by q-PCR analysis; assay type: functional, cell-based
In short: (§1)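 Immortalized rat PSC line LTC-14, about 1×10^5 cells per well, was grown 24 h at 37 °C in 5% CO2. Cells then received compound (0.5 μM) plus TGF-β1 for 24 h; TGF-β1 is stated as 0.5 ng/mL in the text and 5 ng/mL in the methods. Col1a1 and Acta2 mRNA were measured by RT-qPCR. Mean ± SD versus TGF-β1 alone.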

LTC-14 [2] = assay: Inhibition of rat LTC-14 cells activation assessed as inhibition of PDGFB mRNA expression at 0.5 uM treated under conditioned media of DSL-6A/C1 cells for 24 hrs by q-PCR analysis; assay type: functional, cell-based
In short: (§2)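 LTC-14 PSCs were exposed for 24 h to conditioned medium from rat DSL-6A/C1 cancer cells containing compound at 0.5 μM. Pdgfa, Pdgfb, Fgf2, Hgf and Periodin mRNA were quantified by RT-qPCR. Three repeats, mean ± SD versus CM alone.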

LTC-14 [3] = assay: Inhibition of rat LTC-14 cell activation assessed decrease in TGF-beta1 induced Colla1 mRNA expression at 0.5 uM incubated for 24 hrs by q-PCR analysis; assay type: functional; in short: as §1
LTC-14 [4] = assay: Inhibition of rat LTC-14 cells activation assessed decrease in TGF-beta1 induced collagen 1 protein expression at 0.5 uM incubated for 24 hrs by Western blot analysis; assay type: functional, cell-based
In short: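 LTC-14 cells were treated for 24 h with compound (0.5 μM) plus TGF-β1 (0.5 ng/mL in the text, 5 ng/mL in the methods). Lysates were run on 10% SDS-PAGE, transferred to PVDF and probed with rabbit anti-collagen I, with β-actin as reference. Bands were quantified by densitometry versus TGF-β1 alone.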

[5] = Cytotoxicity against rat DSL-6A/C1 cells assessed as reduction in cell proliferation at 0.5 uM incubated for 24 hrs by MTT assay; assay type: cell-based; conditions: dsl-6a/c1, 24 h
[6] = target: T1, Vitamin D3 receptor (Homo sapiens) (UniProt P11473); assay: Binding affinity to VDR (unknown origin) at 1 uM by fluorescence polarization assay relative to calcipotriol
T1 sequence (whole entry): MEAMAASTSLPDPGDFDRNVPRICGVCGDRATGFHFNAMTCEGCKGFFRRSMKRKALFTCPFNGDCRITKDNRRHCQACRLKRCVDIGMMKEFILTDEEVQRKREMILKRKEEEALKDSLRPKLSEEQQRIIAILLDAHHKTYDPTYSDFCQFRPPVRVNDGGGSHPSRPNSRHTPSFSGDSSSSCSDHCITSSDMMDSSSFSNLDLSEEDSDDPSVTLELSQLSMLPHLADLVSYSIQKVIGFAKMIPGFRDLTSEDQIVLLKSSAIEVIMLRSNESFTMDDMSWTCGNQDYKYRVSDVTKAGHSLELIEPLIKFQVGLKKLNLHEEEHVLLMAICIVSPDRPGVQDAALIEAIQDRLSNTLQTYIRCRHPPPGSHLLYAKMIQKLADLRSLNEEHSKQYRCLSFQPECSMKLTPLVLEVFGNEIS
In short: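 PolarScreen VDR competitor fluorescence polarization assay with compounds at 1 μM in triplicate. Read-out used 535 nm excitation and 590 nm emission filters.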

LTC-14 [7] = assay: Inhibition of rat LTC-14 cells activation assessed as inhibition of Fgf mRNA expression at 0.5 uM treated under conditioned media of DSL-6A/C1 cells for 24 hrs by q-PCR analysis; assay type: functional, cell-based; in short: as §2
LTC-14 [8] = assay: Inhibition of rat LTC-14 cells activation assessed as inhibition of Periodin-mRNA expression at 0.5 uM treated under conditioned media of DSL-6A/C1 cells for 24 hrs by q-PCR analysis; assay type: functional, cell-based; in short: as §2
LTC-14 [9] = assay: Inhibition of rat LTC-14 cells activation assessed as inhibition of PDGFA mRNA expression at 0.5 uM treated under conditioned media of DSL-6A/C1 cells for 24 hrs by q-PCR analysis; assay type: functional, cell-based; in short: as §2
[10] = Cytotoxicity against rat LTC-14 cells assessed as reduction in cell proliferation incubated for 24 hrs by MTT assay; assay type: cell-based; conditions: LTC-14, 24 h
LTC-14 [11] = assay: Inhibition of rat LTC-14 cells activation assessed as inhibition of Hgf mRNA expression at 0.5 uM treated under conditioned media of DSL-6A/C1 cells for 24 hrs by q-PCR analysis; assay type: functional, cell-based; in short: as §2
LTC-14 [12] = assay: Inhibition of rat LTC-14 cells interaction with DSL-6A/C1 cells in conditioned media assessed as inhibition of PDGF-A protein expression at 0.5 uM measured after 24 hrs by Western blot analysis; assay type: functional, cell-based
In short: (§3)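 LTC-14 cells were treated for 24 h with DSL-6A/C1 conditioned medium plus compound (0.5 μM). Proteins were separated on 10% SDS-PAGE, transferred to PVDF and probed with rabbit anti-PDGF-A or anti-POSTN, with β-actin as loading reference.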

LTC-14 [13] = assay: Inhibition of rat LTC-14 cells interaction with DSL-6A/C1 cells in conditioned media assessed as inhibition of POSTN protein expression at 0.5 uM measured after 24 hrs by Western blot analysis; assay type: functional, cell-based; in short: as §3
DSL-6A/C1 [14] = assay: Potentiation of gemcitabine-induced antitumor activity against luciferase-tagged rat DSL-6A/C1 cells and GFP-tagged LTC-14 cells co-inoculated in orthotropic xenograft BALB/c nude mouse model of pancreatic cancer assessed as reduction in tumor volume at 500 ug/kg, ip administered once every 3 days for 12 days coadministered with gemcitabine at 100 mg/kg and measured after 3 days post last dose by IVIS optical imaging analysis; assay type: functional, organism-based; conditions: dose 500.0 µg/kg, time 12.0 day
In short: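 DSL-6A/C1-luci and LTC-14-GFP cells were co-inoculated orthotopically into the pancreas of nude mice, n=5 per group. Treatment began 7 days after grafting (methods) or 14 days (text). Gemcitabine 100 mg/kg ip every 3 days, alone or with compound 500 μg/kg or calcipotriol 60 μg/kg in ethanol/polyoxyethylene castor oil/saline (1:1:18), for 12 days. Tumour growth was followed by bioluminescence imaging.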

[15] = target: T1, Vitamin D3 receptor (Homo sapiens); assay: Agonist activity at VDR (unknown origin) expressed in HEK293 cells co-transfected with pGL4.27-SPP3-Luc and CMV-hRXRalpha and pCMX-Renilla plasmids after 24 hrs by dual luciferase reporter gene assay; assay type: cell-based; conditions: filed as agonist, dose 0.0001-1 µM
In short: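 HEK293 cells in 48-well plates were transfected per well with 40 ng TK-Spp×3-LUC reporter, 20 ng pCMX-Renilla, 30 ng pENTER-CMV-hRXRα and 100 ng pCMX-VDR using Lipofectamine 2000. Compounds were added 8 h post-transfection, and dual-luciferase activity was read 24 h later. Firefly signal was normalised to Renilla. The experiment was run three times.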

LTC-14 [16] = assay: Inhibition of rat LTC-14 cells activation assessed as reduction in ECM deposition resulting in doxorubicin accumulation in PSC spheres pretreated with compounds followed by doxorubicin addition by laser confocal microscopy analysis; assay type: functional, cell-based
In short: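 LTC-14 cells were grown in 3D culture to form PSC spheres and treated with compounds. Fluorescent doxorubicin was then added, and its penetration into the spheres was imaged by laser confocal microscopy. Three repeats, versus untreated control.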

Vitamin D3 receptor = target: T2, Vitamin D3 receptor (Homo sapiens, UniProt P11473); assay: Binding affinity to VDR (unknown origin) by fluorescence polarization assay
T2 sequence (P11473 whole entry): T1 sequence (whole entry)
In short: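 Competitive VDR binding was measured by PolarScreen fluorescence polarization, in triplicate.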

DSL-6A/C1 [17] = assay: Antiproliferative activity against rat DSL-6A/C1 cells assessed as reduction in cell viability at 0.5 uM incubated for 24 hrs compound treated LTC-14-CM cells by MTT assay; assay type: functional, cell-based
In short: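 LTC-14 PSCs were pretreated with compound for 24 h. Their collected supernatant was used to culture DSL-6A/C1 cells, and proliferation was read by MTT: 4 h incubation with MTT (5 mg/mL stock), absorbance at 570 nm. Run in triplicate, compared with untreated PSC-CM.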

DSL-6A/C1 [18] = assay: Antiproliferative activity against rat DSL-6A/C1 cells assessed as reduction in cell viability at 0.5 uM treated with conditioned media of LTC-14 cells for 24 hrs by MTT assay; assay type: functional, cell-based
In short: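 Rat pancreatic cancer DSL-6A/C1 cells were cultured in supernatant from LTC-14 PSCs (PSC-CM) with compound added at 0.5 μM for 24 h. Viability was then read by MTT: 4 h incubation with MTT (5 mg/mL stock), absorbance at 570 nm. Run in triplicate, compared with PSC-CM alone.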

Mus musculus = assay: Inhibition of GFP-tagged rat LTC-14 cells activation in BALB/c nude mouse xenografted along with luciferase-tagged DSL-6A/C1-Luc cells assessed as reduction in alpha-smooth muscle actin expression in tumor at 500 ug/kg, ip administered once every 3 days for 12 days coadministered with gemcitabine at 100 mg/kg by DAPI staining based laser confocal scanning microscopy; assay type: functional, organism-based; conditions: dose 500.0 µg/kg, time 12.0 day
In short: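 Tumours were taken from orthotopic co-inoculated nude mice given gemcitabine 100 mg/kg plus compound (500 μg/kg) or calcipotriol (60 μg/kg) ip for 12 days. Sections were fixed in 4% PFA, permeabilised with 0.5% Triton X-100 and blocked in 5% BSA. They were incubated with anti-α-SMA overnight at 4 °C, then an Alexa Fluor 594 secondary for 1 h at 37 °C, DAPI-counterstained and imaged by confocal microscopy.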

| RBA [6] | RBA ([6]; filed as agonist) | Structure (SMILES) | inhibition (LTC-14 [1]) | inhibition (LTC-14 [2]) | inhibition (LTC-14 [3]) | inhibition (LTC-14 [4]) | Activity [5] | inhibition (LTC-14 [7]) | inhibition (LTC-14 [8]) | inhibition (LTC-14 [9]) | IC50 [10] | inhibition (LTC-14 [11]) | other results |
| --- | --- | --- | --- | --- | --- | --- | --- | --- | --- | --- | --- | --- | --- |
| 36% |  | CCN(CC)CCNC(=O)c1ccc(C(CC)(CC)c2ccc(OCCC(C)(C)O)c(C)c2)n1CC | Active | Active | Active | Active | Non-Toxic | Active | Active | Active | > 10 µM | Active |  |
|  | 68% | CCn1c(C(=O)NCCN2CCN(C)CC2)ccc1C(CC)(CC)c1ccc(OCCC(C)(C)O)c(C)c1 | Active | Active | Active | Active | Non-Toxic | Active | Active | Active | > 10 µM | Active | inhibition (LTC-14 [12]): Active; inhibition (LTC-14 [13]): Active |
|  | 85% | CCN(CC)CCCNC(=O)c1ccc(C(CC)(CC)c2ccc(OCCC(C)(C)O)c(C)c2)n1CC | Active | Active | Active | Active | Non-Toxic | Active | Active | Active | > 10 µM | Active | inhibition (LTC-14 [12]): Active; TGI (DSL-6A/C1 [14]): Active; Activity [15]: Dose-dependent effect; inhibition (LTC-14 [16]): Active; IC50 (Vitamin D3 receptor): 0.0925 µM; Activity (DSL-6A/C1 [17]): Active; Activity (DSL-6A/C1 [18]): inactive; inhibition (LTC-14 [13]): Active; inhibition (Mus musculus): Active |
| inactive |  | CCn1cc(C(CC)(CC)c2ccc(OCC(C)O)c(C)c2)cc1C(=O)NCCN1CCCCC1 (stereo unspecified) | Active | Active | Active | Active | Non-Toxic | Active | Active | Active | > 10 µM | Active |  |
| 24% |  | CCn1c(C(=O)NCCN2CCCCC2)ccc1C(CC)(CC)c1ccc(OCCC(C)(C)O)c(C)c1 | Active | Active | Active | Active | Non-Toxic | Active | Active | Active | > 10 µM | Active |  |
| 23% |  | CCN(CC)CCCNC(=O)c1ccc(C(CC)(CC)c2ccc(OCCCC(O)(CC)CC)c(C)c2)n1CC | Active |  | Active | Active |  |  |  |  | > 10 µM |  |  |
|  | 77% | CCn1c(C(=O)NCC2CCOCC2)ccc1C(CC)(CC)c1ccc(OCCC(C)(C)O)c(C)c1 | Active |  | Active | Active |  |  |  |  | > 10 µM |  |  |
|  | 64% | CCCC(O)(CCC)CCCCOc1ccc(C(CC)(CC)c2ccc(C(=O)NCCCN(CC)CC)n2CC)cc1C | Active |  | Active | Active |  |  |  |  | > 10 µM |  |  |
|  | 71% | CCN(CC)CCNC(=O)c1ccc(C(CC)(CC)c2ccc(OCCCCC(O)(CC)CC)c(C)c2)n1CC | Active |  | Active | Active |  |  |  |  | > 10 µM |  |  |
|  | 67% | CCN(CC)CCCNC(=O)c1cc(C(CC)(CC)c2ccc(OCCC(C)(C)O)c(C)c2)cn1CC | Active |  | Active | Active |  |  |  |  | > 10 µM |  |  |
|  | 48% | CCn1c(C(=O)NCCN(C)C)ccc1C(CC)(CC)c1ccc(OCCC(C)(C)O)c(C)c1 | Active |  | Active | Active |  |  |  |  | > 10 µM |  |  |
| 33% |  | CCN(CC)CCCNC(=O)c1ccc(C(CC)(CC)c2ccc(OCCCCCC(O)(CC)CC)c(C)c2)n1CC | Active |  | Active | Active |  |  |  |  | > 10 µM |  |  |

Source: ChEMBL document CHEMBL4765486, “Novel Nonsecosteroidal Vitamin D Receptor Modulator Combined with Gemcitabine Enhances Pancreatic Cancer Therapy through Remodeling of the Tumor Microenvironment” (J Med Chem, 2021)
